T cruzi growth-1 = T. cruzi intracellular proliferation inhibitors, primary screen, cell-based, beta-gal Tulahuen parasites, NIH3T3 host, luminescence. AID 624255, 2012. inhibition, % at 8.34 µM. actives 5.9% (n = 77,000). T. cruzi beta-gal in NIH3T3, GalScreen luminescence, 90 h;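 active = mean inhibition above about 93%, with at least 55% of replicates each passing it, limit read from the data, passing the limit was not always enough; inconclusive = only one of those two conditions holds; inactive = neither condition holds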
GASC1 inh = inhibitors of GASC-1 (KDM4C) histone demethylase, primary screen, biochemical, single concentration HTS | Lysine-specific demethylase 4C (Homo sapiens), Q9H3R0 | GST-KDM4C 2-372, H3K9me3 peptide, LANCE TR-FRET | inhibition, % at 12.5 µM | actives 0.15% (n = 96,000);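 active = mean replicate inhibition above about 25%, with at least 55% of replicates also reaching it, limit read from the data, passing the limit was not always enough; inconclusive = only one of those two conditions met; inactive = neither condition met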
Target sequence (Q9H3R0 2-372 limits assumed): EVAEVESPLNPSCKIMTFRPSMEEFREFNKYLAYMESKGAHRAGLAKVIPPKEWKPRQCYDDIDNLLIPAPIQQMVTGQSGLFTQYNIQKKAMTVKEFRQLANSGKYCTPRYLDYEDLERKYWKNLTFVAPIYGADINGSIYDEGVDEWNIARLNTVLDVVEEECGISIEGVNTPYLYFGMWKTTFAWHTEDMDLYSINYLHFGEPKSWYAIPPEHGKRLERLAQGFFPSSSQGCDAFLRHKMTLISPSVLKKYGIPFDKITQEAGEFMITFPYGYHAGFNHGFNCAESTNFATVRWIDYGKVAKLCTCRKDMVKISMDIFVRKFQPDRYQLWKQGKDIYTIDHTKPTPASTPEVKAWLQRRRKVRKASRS
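System: N-terminal GST-fused human GASC-1 (KDM4C) fragment, residues 2-372; amount: enzyme final amount 10 nM; incubation: reaction 30 min RT, detection step 1 h RT; medium: HEPES buffer, pH 7.5, plus ascorbate; technique: LANCE TR-FRET, Eu antibody, ULight-streptavidin, EDTA, ex 340 nm, em 618/671 nm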
IDH1 R132H inh = inhibitors of IDH1 R132H reductase, primary screen, biochemical, plate reader, single point | Isocitrate dehydrogenase [NADP] cytoplasmic (Homo sapiens), O75874 | diaphorase/resazurin fluorescence, 60 min | actives 0.18% (n = 70,000) | inhibition, % at 10 µM | AID 624101, 2012; in the data active = inhibition above about 34%; inconclusive = no clear call, values can overlap the other calls; inactive = below about 11%;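 note: 0% = DMSO and 100% = no enzyme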
T cruzi growth-2 = T. cruzi intracellular proliferation inhibitors, confirmation, cell-based, NIH3T3 host, beta-gal parasite, luminescence, cherry-pick. T. cruzi beta-gal in NIH3T3, GalScreen luminescence, 90 h. shares compounds with T cruzi growth-1. actives 72% (n = 5,600). inhibition, % at 8.35 µM;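 active = mean replicate inhibition above about 95% and at least 55% of replicates individually reaching it, limit read from the data; inconclusive = only one of the two criteria is met; inactive = neither criterion is met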
T cruzi growth-3 = inhibitors of intracellular T. cruzi replication, confirmation, NIH3T3 host cells, beta-gal parasites, cherry-pick, set 2. inhibition, % at 2.09 µM. T. cruzi beta-gal in NIH3T3, GalScreen luminescence, 90 h. actives 21% (n = 5,600). AID 651740, 2012. shares compounds with T cruzi growth-1;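 active = mean inhibition above about 95%, with at least 55% of replicates also reaching it, limit read from the data; inconclusive = meets just one of the two conditions; inactive = meets neither condition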;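 note: plate controls were neutral control median for no effect and positive control median for full effect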
3T3 cytotox = cytotoxicity in mouse NIH/3T3 fibroblasts, confirmation, cytotoxicity control for T. cruzi proliferation inhibitor project, cell-based, cherry-pick, single point; shares compounds with T cruzi growth-1; NIH/3T3 viability, CellTiter-Glo ATP luminescence, 90 h; cytotoxicity (signal decrease), % at 8.35 µM; actives 14% (n = 5,600); AID 651742, 2012;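 active = mean signal decrease across replicates above about 35% based on untreated-well scatter, with enough replicates individually passing, limit read from the data; inconclusive = no rule stated though some were filed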;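 note: 0% = median of neutral control wells and 100% = median of positive control wells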
3T3 cytotox 2 = NIH/3T3 fibroblast cytotoxicity, confirmation, cytotoxicity control, cell-based, cherry-pick, single point, set 2 | NIH/3T3 viability, CellTiter-Glo ATP luminescence, 90 h | inhibition, % at 24.9 µM | actives 56% (n = 5,600) | shares compounds with T cruzi growth-1;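 active = mean loss of cell viability signal at or above a set limit, and enough replicates individually reaching it; inconclusive = meets only the mean limit or only the replicate share; inactive = meets neither condition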;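 note: 0% = median of neutral control wells and 100% = median of positive control wells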
An asterisk follows results filed as active; ? = inconclusive; . = not tested or not shown. This excerpt belongs to a sample that is enriched for hits.

SMILES	T cruzi growth-1	GASC1 inh	IDH1 R132H inh	T cruzi growth-2	T cruzi growth-3	3T3 cytotox	3T3 cytotox 2
O=C(CSc1nnc(-c2ccccc2)n1-c1ccccc1)Nc1c(F)cc(F)cc1Br	.	.	0	.	.	.	.
COc1ccc(NC(=O)Nc2ccc3c(c2)C(=O)N([C@@H](C)CO)C[C@@H](C)[C@H](CN(C)S(=O)(=O)c2c(C)noc2C)OCCCC[C@@H](C)O3)cc1	-70	-1	.	.	.	.	.
COc1ccccc1NC(=O)N[C@@H]1CC[C@H](CCn2cc(C3(O)CCCC3)nn2)O[C@H]1CO	17	0	0	.	.	.	.
COc1ccc(C2CC(C(F)(F)F)n3ncc(C(=O)Nc4sc5c(c4C#N)CCC(C)C5)c3N2)cc1OC (stereo not given)	.	.	0	.	.	.	.
Cn1cnc(S(=O)(=O)N2CCCCN3[C@H](CO)[C@H](c4ccc(-c5ccc(F)cc5)cc4)[C@H]3C2)c1	?	0	.	?	18	19	41*
C[C@@H]1CCCCO[C@H](CN(C)Cc2ccc(C(F)(F)F)cc2)[C@@H](C)CN([C@H](C)CO)C(=O)c2cc(NC(=O)c3ccncc3)ccc2O1	33	-1	0	.	.	.	.
Cc1cc(C(=O)CSc2nnc3ccccn23)c(C)n1-c1cc(Cl)ccc1Cl	.	.	-1	.	.	.	.
C[C@H]1CN([C@@H](C)CO)C(=O)c2cc(NC(=O)NC3CCCCC3)ccc2O[C@@H]1CN(C)Cc1ccc(Cl)c(Cl)c1	50	1	0	.	.	.	.
C[C@H]1CCCCO[C@H](CN(C)S(=O)(=O)c2cccs2)[C@@H](C)CN([C@@H](C)CO)C(=O)c2cc(NC(=O)Nc3ccccc3)ccc2O1	107*	-1	-6	106*	36	3	27*
C[C@H]1CN([C@@H](C)CO)C(=O)c2cc(NS(=O)(=O)c3ccc(F)cc3)ccc2O[C@H]1CN(C)Cc1ccc(Cl)c(Cl)c1	63	0	.	.	.	.	.
Cc1cc(OCC(=O)Nc2cccc3ncccc23)ccc1Cl	.	.	0	.	.	.	.
COc1ccc(C(=O)O[C@H]2CC(C)=CC[C@]3(C)[C@@H]2[C@](O)(C(C)C)C[C@@H]3O)cc1	.	.	0	.	.	.	.
COc1ccc(C(=O)NCCCSc2nc(C(C)(C)C)cc(C(F)(F)F)n2)cc1	.	.	0	.	.	.	.
Cc1cc(C)c(-n2c(O)c(C=Nc3cccc(O)c3)c(=O)[nH]c2=O)c(C)c1	.	.	0	.	.	.	.
CN1CCN(C(CC(=O)Nc2cccc([N+](=O)[O-])c2)C(=O)O)CC1 (stereo not given)	.	.	0	.	.	.	.
CC(C)CC#Cc1ccc2c(c1)O[C@H](CN(C)C(=O)Nc1ccccc1)[C@@H](C)CN([C@@H](C)CO)S2(=O)=O	125*	-1	0	105*	?	11	101*
CC(C)c1cccc(NC(=O)C[C@H]2CC[C@H]3[C@@H](COc4ccc(NC(=O)c5ccc(C#N)cc5)cc4C(=O)N3C)O2)c1	82	-4	.	.	.	.	.
Cc1ccccc1-c1ccc([C@H]2[C@@H](CO)N3CCCCN(S(=O)(=O)c4cn(C)cn4)C[C@@H]23)cc1	115*	1	.	3	-25	1	32*
CO[C@@H]1CN(C)C(=O)c2ccc(NC(=O)Nc3cccc(F)c3)cc2OC[C@H](C)NC[C@@H]1C	27	-1	0	.	.	.	.
C[C@@H]1CCCCO[C@@H](CN(C)C(=O)Nc2ccc(C(F)(F)F)cc2)[C@@H](C)CN([C@@H](C)CO)C(=O)c2cc(N(C)C)ccc2O1	100*	-1	5	111*	39	-4	-25
Cc1noc(C)c1S(=O)(=O)Nc1ccc2c(c1)CC(=O)N([C@@H](C)CO)C[C@@H](C)[C@@H](CN(C)S(=O)(=O)c1ccc(Cl)cc1)O2	?	0	.	71	33	3	39*
CS(=O)(=O)N(CC(=O)Nc1cc(Cl)c(Cl)cc1Cl)C1CCCCC1	.	.	0	.	.	.	.

From PubChem
